Assay results reported in ChEMBL document CHEMBL3297715, “Potent cytotoxic arylnaphthalene lignan lactones from Phyllanthus poilanei” (J Nat Prod, 2014).
The source made the active and inactive calls. The calls are words filed in the database; no cut-off is given here.

Legend:
[1] = test system: HT-29; experiment: Cytotoxicity against human HT-29 cells; type: functional, cell-based
Procedure, shortened: (§1)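 Paired cancer (HT-29 colon) and normal (CCD-112CoN colon) human cell lines, same screening method for both. Paclitaxel and etoposide as positive controls. IC50 from nonlinear regression. Triplicate measurements, representative of two independent experiments.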

[2] = Cytotoxicity against human CCD-112CoN cells; type: cell-based; procedure, shortened: as §1
[3] = test system: HT-29; experiment: Antitumor activity against human HT-29 cells xenografted in immunodeficient NCr nu/nu mouse assessed as inhibition of cell growth at 10 to 20 mg/kg, ip qd for 4 days administered from day 3 to day 6 post-implantation measured on day 7; type: functional, organism-based
Procedure, shortened: (§2)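 HT-29 human colon cancer cells in hollow fibres implanted in 8–9-week-old NCr nu/nu mice. Drug in DMSO/Cremophor, diluted with water to 13% DMSO and 25% Cremophor. Doses 5.0–20.0 mg/kg ip once daily for 4 days (days 3–6); vehicle control; paclitaxel 5 mg/kg. Fibres retrieved day 7. Modified MTT net growth (day 7 minus day 0) relative to vehicle; n=3 treated; Student's t test.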

[4] = test system: HT-29; experiment: Antitumor activity against human HT-29 cells xenografted in immunodeficient NCr nu/nu mouse assessed as inhibition of cell growth at 5 mg/kg, ip qd for 4 days administered from day 3 to day 6 post-implantation measured on day 7; type: functional, organism-based; parameters: dose 5 mg/kg; procedure, shortened: as §2
[5] = test system: HT-29; experiment: Induction of apoptosis in human HT-29 cells assessed as early apoptotic cells at 1 uM after 72 hrs by flow cytometry (reference value: 3.93%); type: functional
[6] = test system: HT-29; experiment: Antitumor activity against human HT-29 cells xenografted in ip dosed immunodeficient NCr nu/nu mouse assessed as inhibition of cell growth administered qd for 4 days from day 3 to day 6 post-implantation measured on day 7; type: functional, organism-based; procedure, shortened: as §2
[7] = test system: Mus musculus; experiment: Toxicity in immunodeficient NCr nu/nu mouse xenografted with human HT-29 cells at 5 to 20 mg/kg, ip qd for 4 days administered from day 3 to day 6 post-implantation; type: organism-based; parameters: dose 5-20 mg/kg, route intraperitoneal; conditions: in vivo, 96 h
Procedure, shortened: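 NCr nu/nu mice bearing hollow-fibre HT-29 implants. Dosed ip once daily for 4 days at 5.0–20.0 mg/kg in 13% DMSO/25% Cremophor/water. Body weight recorded daily and signs of toxicity observed until sacrifice on day 7.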

[8] = target: DNA topoisomerase 2-alpha (Homo sapiens) (UniProt P11388); experiment: Inhibition of topoisomerase 2-alpha (unknown origin)-mediated relaxation of supercoiled pBR322 DNA at 100 uM by ethidium bromide staining based agarose gel electrophoresis
DNA topoisomerase 2-alpha (Homo sapiens), sequence (P11388 whole entry): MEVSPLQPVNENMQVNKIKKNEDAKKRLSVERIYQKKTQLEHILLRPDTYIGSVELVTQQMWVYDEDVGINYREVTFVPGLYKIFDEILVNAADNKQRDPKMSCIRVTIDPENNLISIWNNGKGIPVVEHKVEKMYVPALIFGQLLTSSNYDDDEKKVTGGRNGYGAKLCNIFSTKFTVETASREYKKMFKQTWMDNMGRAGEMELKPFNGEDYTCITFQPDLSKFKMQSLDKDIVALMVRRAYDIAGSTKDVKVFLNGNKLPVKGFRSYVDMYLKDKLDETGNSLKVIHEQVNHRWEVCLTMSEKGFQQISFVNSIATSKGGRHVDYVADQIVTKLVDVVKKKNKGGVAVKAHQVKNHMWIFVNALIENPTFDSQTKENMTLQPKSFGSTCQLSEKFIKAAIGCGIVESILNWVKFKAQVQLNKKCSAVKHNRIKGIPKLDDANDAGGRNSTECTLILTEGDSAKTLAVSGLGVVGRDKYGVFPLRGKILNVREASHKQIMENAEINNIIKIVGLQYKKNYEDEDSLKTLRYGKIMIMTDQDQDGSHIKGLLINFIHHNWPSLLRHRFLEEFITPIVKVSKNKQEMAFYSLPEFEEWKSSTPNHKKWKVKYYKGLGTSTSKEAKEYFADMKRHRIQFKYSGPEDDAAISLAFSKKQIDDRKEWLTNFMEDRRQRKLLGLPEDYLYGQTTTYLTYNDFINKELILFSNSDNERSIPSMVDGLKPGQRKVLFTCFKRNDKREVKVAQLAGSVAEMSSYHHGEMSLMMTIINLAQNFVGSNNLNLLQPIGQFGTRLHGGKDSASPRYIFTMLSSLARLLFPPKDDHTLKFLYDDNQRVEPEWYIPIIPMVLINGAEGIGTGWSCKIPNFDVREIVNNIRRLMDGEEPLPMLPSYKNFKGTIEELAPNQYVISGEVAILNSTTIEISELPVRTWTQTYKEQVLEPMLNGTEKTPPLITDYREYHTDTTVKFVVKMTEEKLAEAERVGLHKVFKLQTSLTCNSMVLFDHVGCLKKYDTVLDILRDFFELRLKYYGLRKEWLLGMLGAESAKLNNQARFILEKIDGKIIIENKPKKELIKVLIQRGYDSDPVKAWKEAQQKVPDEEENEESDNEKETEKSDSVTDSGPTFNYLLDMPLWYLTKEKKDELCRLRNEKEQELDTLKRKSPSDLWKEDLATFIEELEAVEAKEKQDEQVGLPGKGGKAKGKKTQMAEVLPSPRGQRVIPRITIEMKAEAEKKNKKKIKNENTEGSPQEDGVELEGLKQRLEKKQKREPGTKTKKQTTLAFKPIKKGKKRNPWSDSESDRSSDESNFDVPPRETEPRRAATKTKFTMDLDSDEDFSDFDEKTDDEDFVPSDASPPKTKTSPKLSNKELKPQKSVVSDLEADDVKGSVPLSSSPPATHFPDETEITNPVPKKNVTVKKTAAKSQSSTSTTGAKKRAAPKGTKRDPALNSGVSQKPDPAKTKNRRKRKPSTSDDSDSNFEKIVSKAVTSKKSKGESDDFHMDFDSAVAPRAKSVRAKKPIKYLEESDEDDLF

[9] = test system: HT-29; experiment: Induction of apoptosis in human HT-29 cells assessed as late apoptotic cells at 1 uM after 72 hrs by flow cytometry (reference value: 8.60%); type: functional
[10] = test system: HT-29; experiment: Induction of apoptosis in human HT-29 cells assessed as early apoptotic cells at 5 uM after 72 hrs by flow cytometry (reference value: 3.93%); type: functional
[11] = test system: HT-29; experiment: Induction of apoptosis in human HT-29 cells assessed as late apoptotic cells at 5 uM after 72 hrs by flow cytometry (reference value: 8.60%); type: functional
[12] = test system: HT-29; experiment: Induction of apoptosis in human HT-29 cells assessed as caspase-3 activation by measuring cleaved caspase-3 level at 1 to 10 uM after 24 hrs by western blot analysis; type: functional, cell-based
Procedure, shortened: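 HT-29 cells exposed 24 h to a range of concentrations. Lysed in NP-40/HEPES pH 7.5/0.5 M NaCl buffer with protease and phosphatase inhibitors. Resolved on 4–15% SDS-PAGE and immunoblotted with rabbit monoclonal cleaved caspase-3 (Asp175) antibody. Representative of three independent experiments.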

| SMILES | IC50 [1] [µM] | IC50 [2] [µM] | inhibition [8] | also measured |
| --- | --- | --- | --- | --- |
| COc1cc2c(O)c3c(c(-c4ccc5c(c4)OCO5)c2cc1OC)C(=O)OC3 [DIPHYLLIN] | 7.6 | – | – | – |
| CC(=O)O[C@H]1C(=O)[C@@]2(C)[C@H]([C@H](OC(=O)c3ccccc3)[C@]3(O)C[C@H](OC(=O)[C@H](O)[C@@H](NC(=O)c4ccccc4)c4ccccc4)C(C)=C1C3(C)C)[C@]1(OC(C)=O)CO[C@@H]1C[C@@H]2O [PACLITAXEL] | – | 23 | – | – |
| COc1cc2c(O[C@@H]3OC[C@H](OC(C)=O)[C@H](OC(C)=O)[C@H]3O)c3c(c(-c4ccc5c(c4)OCO5)c2cc1OC)C(=O)OC3 | 0.17 | > 100 | inactive | inhibition [3]: Active; inhibition [4]: inactive; Activity [5]: 28.2%; inhibition [6]: Dose-dependent effect; Activity [7]: Non-toxic; Activity [9]: 27.3%; Activity [10]: 30.3%; Activity [11]: 38%; Activity [12]: Active |
| COc1cc2c(O[C@@H]3OC[C@H](O)[C@H](OC(C)=O)[C@H]3O)c3c(c(-c4ccc5c(c4)OCO5)c2cc1OC)C(=O)OC3 | 1.8 | – | – | – |
| COc1cc2c(O[C@@H]3OC[C@H](OC(C)=O)[C@H](OC(C)=O)[C@H]3OC(C)=O)c3c(c(-c4ccc5c(c4)OCO5)c2cc1OC)C(=O)OC3 | 0.11 | – | inactive | – |
| COc1cc2c(O[C@@H]3OC[C@H](OC(C)=O)[C@H](O)[C@H]3O)c3c(c(-c4ccc5c(c4)OCO5)c2cc1OC)C(=O)OC3 | 1.8 | – | – | – |
| COc1cc2c(O[C@@H]3OC[C@H](O)[C@H](O)[C@H]3O)c3c(c(-c4ccc5c(c4)OCO5)c2cc1OC)C(=O)OC3 [ACUTISSIMALIGNAN A] | 3.2 | > 100 | inactive | – |
| COc1cc([C@@H]2c3cc4c(cc3[C@@H](O[C@@H]3O[C@@H]5CO[C@@H](C)O[C@H]5[C@H](O)[C@H]3O)[C@H]3COC(=O)[C@H]23)OCO4)cc(OC)c1O [ETOPOSIDE] | – | – | – | Activity [5]: 12.9%; Activity [9]: 19.8%; Activity [10]: 12.5%; Activity [11]: 25.3%; Activity [12]: inactive |
| COc1cc2c(O[C@@H]3O[C@H](CO)[C@@H](O)[C@H](O)[C@H]3O)c3c(c(-c4ccc5c(c4)OCO5)c2cc1OC)C(=O)OC3 | > 10 | – | – | – |
| COc1cc2c(OC)c3c(c(-c4ccc5c(c4)OCO5)c2cc1OC)C(=O)OC3 [JUSTICIDIN A] | > 10 | – | – | – |
